In article PMC7993274 (Clinical and Translational Science, 2020):

Experiment: Treatment-emergent adverse events, SAD period
Format: in vivo, human
Summary of the method: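 Double-blind, placebo-controlled study in healthy men and nonchildbearing women aged 18–55 y. The SAD period gave one fasted oral dose; the MAD period gave fed dosing q.d. for 10 days, plus a separate b.i.d. cohort. TEAEs, serious AEs and discontinuation AEs were monitored ≥28 days after the last dose. Vital signs, physical exam, 12-lead ECG, hematology, clinical chemistry and urinalysis were also recorded. Data summarized descriptively.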

Cn1cc(-c2cn3nccc3c(-c3cnn([C@]4(CC#N)C[C@@H](C#N)C4)c3)n2)cn1 [PF‐06826647]
9 n: AEs (SAD 100 mg (n = 7))
0 n (%): Participants with AEs (SAD 3 mg (n = 6)) | Participants with TEAEs: Alanine aminotransferase increased (SAD 3 mg (n = 6)) | Participants with TEAEs: Aspartate aminotransferase increased (SAD 3 mg (n = 6)) | Participants with TEAEs: Edema (SAD 3 mg (n = 6)) | Participants with TEAEs: Face edema (SAD 3 mg (n = 6)) | Participants with TEAEs: Gastrointestinal disorders (SOC) (SAD 3 mg (n = 6)) | Participants with TEAEs: General disorders and administration site conditions (SOC) (SAD 3 mg (n = 6)) | Participants with TEAEs: Headache (SAD 3 mg (n = 6)) | Participants with TEAEs: Injury, poisoning, and procedural complications (SOC) (SAD 3 mg (n = 6)) | Participants with TEAEs: Investigations (SOC) (SAD 3 mg (n = 6)) | Participants with TEAEs: Nausea (SAD 3 mg (n = 6)) | Participants with TEAEs: Nervous system disorders (SOC) (SAD 3 mg (n = 6)) | Participants with TEAEs: Periorbital hematoma (SAD 3 mg (n = 6)) | Participants with TEAEs: Periorbital hemorrhage (SAD 3 mg (n = 6)) | Participants with TEAEs: Peripheral swelling (SAD 3 mg (n = 6)) | Participants with TEAEs: Pruritus (SAD 3 mg (n = 6)) | Participants with TEAEs: Rash (SAD 3 mg (n = 6)) | Participants with TEAEs: Skin and subcutaneous tissue disorders (SOC) (SAD 3 mg (n = 6)) | Participants with TEAEs: Urticaria (SAD 3 mg (n = 6)) | Participants with AEs (SAD 10 mg (n = 6)) | Participants with TEAEs: Alanine aminotransferase increased (SAD 10 mg (n = 6)) | Participants with TEAEs: Aspartate aminotransferase increased (SAD 10 mg (n = 6)) | Participants with TEAEs: Edema (SAD 10 mg (n = 6)) | Participants with TEAEs: Face edema (SAD 10 mg (n = 6)) | Participants with TEAEs: Gastrointestinal disorders (SOC) (SAD 10 mg (n = 6)) | Participants with TEAEs: General disorders and administration site conditions (SOC) (SAD 10 mg (n = 6)) | Participants with TEAEs: Headache (SAD 10 mg (n = 6)) | Participants with TEAEs: Injury, poisoning, and procedural complications (SOC) (SAD 10 mg (n = 6)) | Participants with TEAEs: Investigations (SOC) (SAD 10 mg (n = 6)) | Participants with TEAEs: Nausea (SAD 10 mg (n = 6)) | Participants with TEAEs: Nervous system disorders (SOC) (SAD 10 mg (n = 6)) | Participants with TEAEs: Periorbital hematoma (SAD 10 mg (n = 6)) | Participants with TEAEs: Periorbital hemorrhage (SAD 10 mg (n = 6)) | Participants with TEAEs: Peripheral swelling (SAD 10 mg (n = 6)) | Participants with TEAEs: Pruritus (SAD 10 mg (n = 6)) | Participants with TEAEs: Rash (SAD 10 mg (n = 6)) | Participants with TEAEs: Skin and subcutaneous tissue disorders (SOC) (SAD 10 mg (n = 6)) | Participants with TEAEs: Urticaria (SAD 10 mg (n = 6)) | Participants with AEs (SAD 30 mg (n = 8)) | Participants with TEAEs: Alanine aminotransferase increased (SAD 30 mg (n = 8)) | Participants with TEAEs: Aspartate aminotransferase increased (SAD 30 mg (n = 8)) | Participants with TEAEs: Edema (SAD 30 mg (n = 8)) | Participants with TEAEs: Face edema (SAD 30 mg (n = 8)) | Participants with TEAEs: Gastrointestinal disorders (SOC) (SAD 30 mg (n = 8)) | Participants with TEAEs: General disorders and administration site conditions (SOC) (SAD 30 mg (n = 8)) | Participants with TEAEs: Headache (SAD 30 mg (n = 8)) | Participants with TEAEs: Injury, poisoning, and procedural complications (SOC) (SAD 30 mg (n = 8)) | Participants with TEAEs: Investigations (SOC) (SAD 30 mg (n = 8)) | Participants with TEAEs: Nausea (SAD 30 mg (n = 8)) | Participants with TEAEs: Nervous system disorders (SOC) (SAD 30 mg (n = 8)) | Participants with TEAEs: Periorbital hematoma (SAD 30 mg (n = 8)) | Participants with TEAEs: Periorbital hemorrhage (SAD 30 mg (n = 8)) | Participants with TEAEs: Peripheral swelling (SAD 30 mg (n = 8)) | Participants with TEAEs: Pruritus (SAD 30 mg (n = 8)) | Participants with TEAEs: Rash (SAD 30 mg (n = 8)) | Participants with TEAEs: Skin and subcutaneous tissue disorders (SOC) (SAD 30 mg (n = 8)) | Participants with TEAEs: Urticaria (SAD 30 mg (n = 8))
0 n: AEs (SAD 3 mg (n = 6)) | AEs leading to study drug dose reduction or interruption (SAD 3 mg (n = 6)) | SAEs (SAD 3 mg (n = 6)) | Severe AEs (SAD 3 mg (n = 6)) | AEs (SAD 10 mg (n = 6)) | AEs leading to study drug dose reduction or interruption (SAD 10 mg (n = 6)) | SAEs (SAD 10 mg (n = 6)) | Severe AEs (SAD 10 mg (n = 6)) | AEs (SAD 30 mg (n = 8)) | AEs leading to study drug dose reduction or interruption (SAD 30 mg (n = 8)) | SAEs (SAD 30 mg (n = 8)) | Severe AEs (SAD 30 mg (n = 8))
